Source: paper PMC6142812 (Bioorganic & medicinal chemistry letters, 2018)
Blank lines part the entries; values can stand above or below the compound they belong to.

Assays:
rat mGlu5 = rat mGlu5 (Rattus norvegicus, UniProt P31424); assay: Calcium mobilization rat mGlu5 functional assay; type: cell-based; conditions: for fold more active than 11: mGlu5 potency relative to compound 11; for mGlu5 pIC50 (±SEM): rat mGlu5 in HEK293A cells, EC80 glutamate, avg. of n ≥ 3
[1] = Stability in rat whole blood at 37 °C; type: in vitro ADME; conditions: one hour
[2] = Rat pharmacokinetics study, intravenous dosing; type: in vivo; conditions: compound 14; male Sprague-Dawley rats, IV 1.0 mg/kg, n=2
Summary of the method: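 Single IV dose of 1.0 mg/kg test compound given to male Sprague-Dawley rats (n=2). Half-life, mean residence time, plasma clearance and steady-state volume of distribution were derived for the parent and for its alcohol metabolite.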

[3] = Metabolic stability in human S9 hepatic fractions with and without NADPH; type: in vitro ADME; conditions: for CLHEP (predicted hepatic clearance): QH = 21; for CLint scaled at 1 h: human, liver S9 hepatic fractions, CLINT (intrinsic clearance)
[4] = Metabolic stability in rat S9 hepatic fractions with and without NADPH; type: in vitro ADME; conditions: for CLHEP (predicted hepatic clearance): QH = 70; for CLint scaled at 1 h: rat, liver S9 hepatic fractions, CLINT (intrinsic clearance)
[5] = test system: other seven mGlu receptors; conditions: comparators 1 and 2, previously published; cited from earlier work

Sequence of rat mGlu5 (P31424 21-1203): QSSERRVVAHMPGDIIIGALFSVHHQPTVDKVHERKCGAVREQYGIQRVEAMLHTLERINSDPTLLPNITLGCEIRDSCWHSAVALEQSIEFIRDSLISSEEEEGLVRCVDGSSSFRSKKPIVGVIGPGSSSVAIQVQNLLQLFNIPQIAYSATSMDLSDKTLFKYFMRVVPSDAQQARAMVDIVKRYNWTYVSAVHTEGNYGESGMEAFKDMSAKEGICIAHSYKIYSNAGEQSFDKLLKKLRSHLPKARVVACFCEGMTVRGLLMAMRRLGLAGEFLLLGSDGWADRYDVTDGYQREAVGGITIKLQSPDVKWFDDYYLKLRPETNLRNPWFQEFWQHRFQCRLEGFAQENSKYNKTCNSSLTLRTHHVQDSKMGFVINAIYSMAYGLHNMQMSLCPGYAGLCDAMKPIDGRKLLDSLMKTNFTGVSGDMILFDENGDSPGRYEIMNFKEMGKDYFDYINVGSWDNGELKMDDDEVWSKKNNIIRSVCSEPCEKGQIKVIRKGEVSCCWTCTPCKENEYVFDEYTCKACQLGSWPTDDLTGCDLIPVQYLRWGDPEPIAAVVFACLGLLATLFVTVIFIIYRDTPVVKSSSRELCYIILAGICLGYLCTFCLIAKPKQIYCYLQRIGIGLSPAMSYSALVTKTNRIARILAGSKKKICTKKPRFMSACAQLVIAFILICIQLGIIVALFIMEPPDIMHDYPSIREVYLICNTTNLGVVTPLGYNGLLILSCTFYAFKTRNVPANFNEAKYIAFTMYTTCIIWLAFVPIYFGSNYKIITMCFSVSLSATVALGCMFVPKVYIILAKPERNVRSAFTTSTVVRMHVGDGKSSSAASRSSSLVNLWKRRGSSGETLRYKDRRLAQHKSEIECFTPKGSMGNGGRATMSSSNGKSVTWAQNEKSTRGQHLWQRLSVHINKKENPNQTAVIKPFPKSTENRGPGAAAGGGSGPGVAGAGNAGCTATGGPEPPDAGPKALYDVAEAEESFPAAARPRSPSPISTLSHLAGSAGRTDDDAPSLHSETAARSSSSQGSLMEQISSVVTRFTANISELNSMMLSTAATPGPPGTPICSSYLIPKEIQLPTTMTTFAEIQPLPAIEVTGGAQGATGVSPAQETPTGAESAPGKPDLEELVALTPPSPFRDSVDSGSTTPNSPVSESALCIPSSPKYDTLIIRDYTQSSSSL

fold more active than 11 (rat mGlu5): more than 10 fold
Compound: O=C(c1cncnc1)c1cc(C(=O)Nc2ccc(F)cn2)c2ncccc2c1 [Compound 13]

conversion to metabolite (ketone reduction, alcohol 53) [1]: near complete conversion | Clp [2]: 3430 mL/min/kg
Compound: Cc1csc(NC(=O)c2cc(C(=O)c3cncnc3)cc3cccnc23)n1 [Compound 14]

mGlu5 pIC50 (±SEM) (rat mGlu5): < 4.5
Compound: N#Cc1ccc(NC(=O)c2cc(C(F)(F)c3cncnc3)cc3cccnc23)nc1 [Compound 32]

fold drop in mGlu5 potency (rat mGlu5; relative to compound 27 (methyl to cyclopropyl)): 3.5 fold
Compound: O=C(Nc1nc(C2CC2)cs1)c1cc(C(F)(F)c2cncnc2)cc2cccnc12 [Compound 36]

CLHEP (predicted hepatic clearance) ([3]; human S9, +NADPH, CLHEP = (QH × CLINT)/(QH + CLINT)): 17.3 mL/min/kg | CLHEP (predicted hepatic clearance) ([3]; human S9, −NADPH): 12.6 mL/min/kg | CLint scaled at 1 h ([3]; human S9, +NADPH): 98.2 mL/min/kg | CLint scaled at 1 h ([3]; human S9, −NADPH): 31.3 mL/min/kg | CLHEP (predicted hepatic clearance) ([4]; rat S9, +NADPH, CLHEP = (QH × CLINT)/(QH + CLINT)): 51.8 mL/min/kg | CLHEP (predicted hepatic clearance) ([4]; rat S9, −NADPH): 23.2 mL/min/kg | CLint scaled at 1 h ([4]; rat S9, +NADPH): 199 mL/min/kg | CLint scaled at 1 h ([4]; rat S9, −NADPH): 34.7 mL/min/kg
Compound: Cc1csc(NC(=O)c2cc(C(F)c3cncnc3)cc3cccnc23)n1 (stereo not drawn) [Compound 21]

fold more active than 11 (rat mGlu5): more than 10 fold
Compound: Cc1cccc(NC(=O)c2cc(C(=O)c3cncnc3)cc3cccnc23)n1 [Compound 12]

mGlu5 pIC50 (±SEM) (rat mGlu5): < 4.5
Compound: COc1ccnc(NC(=O)c2cc(C(F)(F)c3cncnc3)cc3cccnc23)c1 [Compound 34]

mGlu5 pIC50 (±SEM) (rat mGlu5): < 4.5
Compound: N#Cc1ccnc(NC(=O)c2cc(C(F)(F)c3cncnc3)cc3cccnc23)c1 [Compound 35]

Compound: O=C(Nc1ccc(F)cn1)c1cc(Oc2cncc(F)c2)cn2ncnc12 [Compound 2]
selectivity vs. other mGlus [5]: >500

potency versus mGlu5 (in words) (rat mGlu5; compared with compound 2): similarly potent
Compound: O=C(Nc1ccc(F)cn1)c1cc(Oc2cncc(F)c2)cc2cccnc12 [Compound 3]
